Source: PubChem BioAssay (Sanford-Burnham Center for Chemical Genomics)
SUMO1 PPI mod: modulators of SUMO1 protein-protein interactions, primary screen, biochemical, uHTS; Small ubiquitin-related modifier 1 (Homo sapiens), P63165; SUMO1 binding to a labelled peptide, TR-FRET, 1 h; AID 602429, 2012; hit rate 0.33% among 360,000; inhibition, % at 20 µM; in the data active = inhibition above about 37%
Target sequence (P63165 whole entry, looked up): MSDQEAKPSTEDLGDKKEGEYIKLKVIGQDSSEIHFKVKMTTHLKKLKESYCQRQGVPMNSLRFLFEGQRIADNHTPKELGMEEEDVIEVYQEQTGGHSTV
HKDC1 inhibitor: HKDC1 hexokinase inhibitors, primary screen, biochemical, fluorescence, uHTS. AID 493160, 2011. inhibition, % at 20 µM. hit rate 0.16% among 340,000. Q2TB90. recombinant HKDC1, G6PDH/diaphorase resazurin coupled fluorescence;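 active = inhibition above about 35% when tested at 20 µM, limit read from the data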;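 note: plate controls were DMSO wells with enzyme for no effect and DMSO wells lacking enzyme for full effect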
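Assay system: in-house recombinant HK5 (HKDC1) enzyme. Input: HKDC1 at 5 µg/mL. Medium: Tris pH 8.0 buffer with MgCl2, Tween-20, BSA, BME. Dosing: single 20 µM dose. Schedule: 90 min reaction incubation at room temperature, dark. Signal: resazurin-to-resorufin fluorescence via G6PDH and diaphorase coupling, 525/613 nm. Controls: DMSO-enzyme wells negative, buffer-substituted wells positive.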
LMPTP inh: LMPTP phosphatase inhibitors, primary screen, biochemical, fluorescence intensity, uHTS | hit rate 0.22% among 360,000 | inhibition, % at 20 µM | recombinant LMPTP-A, OMFP fluorogenic substrate | AID 651560, 2012 | Low molecular weight phosphotyrosine protein phosphatase (Homo sapiens), P24666;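 active = compounds that cut the enzyme signal by at least half of the control window in the single-dose screen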;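 note: plate controls were DMSO wells with enzyme plus substrate for no effect and substrate without enzyme for full effect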
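Assay system: LMPTP-A phosphatase enzyme | Input: 0.625 nM enzyme | Also added: Fluorogenic phosphatase substrate OMFP at 400 µM final | Compound dosing: One test concentration per compound, 20 µM, with 3% DMSO overall | Schedule: 50 min enzyme reaction at room temperature, protected from light | Signal: Fluorescence intensity | Benchmarks: no-enzyme and uninhibited controls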
Scp-1 inhibitor: Scp-1 phosphatase inhibitors, primary screen, biochemical, colorimetric, uHTS | Carboxy-terminal domain RNA polymerase II polypeptide A small phosphatase 1 (Homo … | Recombinant Scp1, phosphopeptide, malachite green phosphate absorbance | inhibition, % at 20 µM | hit rate 0.88% among 340,000 | AID 493091, 2011;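 active = inhibition above about 50% at 20 µM, limit read from the data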;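 note: plate controls were DMSO wells with enzyme for no effect and wells lacking enzyme for full effect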
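assay system = SCP-1 phosphatase catalytic domain, residues 76-261 | buffer or medium = 50 mM Tris acetate pH 5.5, 0.005% Tween-20, 10 mM MgCl2 | incubation = enzyme reaction 45 min at room temperature, colour 5 min, stabilisation 30 min | signal = Phosphate-binding colour reagent, absorbance read at 630 nm | measure = % inhibition at 20 µM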
DNMT1 inh: human DNMT1 methyltransferase inhibitors, primary screen, biochemical, molecular beacon, fluorescence, HinP1I cleavage, uHTS. DNA (cytosine-5)-methyltransferase 1 (Homo sapiens), P26358. inhibition (reported as % activation of signal), % at 10 µM. hit rate 0.83% among 360,000. AID 588458, 2011; in the data active = inhibition above about 50%
STEP block: STEP phosphatase inhibitors, primary screen, biochemical, fluorescence intensity, uHTS. Tyrosine-protein phosphatase non-receptor type 5 (Homo sapiens), P54829. recombinant STEP, OMFP fluorogenic substrate. inhibition, % at 20 µM. hit rate 0.25% among 360,000. AID 588621, 2011;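 active = inhibition at 20 µM, scaled per plate between control wells, above about 37%, limit read from the data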;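 note: 0% = DMSO with enzyme and substrate and 100% = substrate only without enzyme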
Target sequence (P54829 whole entry, looked up): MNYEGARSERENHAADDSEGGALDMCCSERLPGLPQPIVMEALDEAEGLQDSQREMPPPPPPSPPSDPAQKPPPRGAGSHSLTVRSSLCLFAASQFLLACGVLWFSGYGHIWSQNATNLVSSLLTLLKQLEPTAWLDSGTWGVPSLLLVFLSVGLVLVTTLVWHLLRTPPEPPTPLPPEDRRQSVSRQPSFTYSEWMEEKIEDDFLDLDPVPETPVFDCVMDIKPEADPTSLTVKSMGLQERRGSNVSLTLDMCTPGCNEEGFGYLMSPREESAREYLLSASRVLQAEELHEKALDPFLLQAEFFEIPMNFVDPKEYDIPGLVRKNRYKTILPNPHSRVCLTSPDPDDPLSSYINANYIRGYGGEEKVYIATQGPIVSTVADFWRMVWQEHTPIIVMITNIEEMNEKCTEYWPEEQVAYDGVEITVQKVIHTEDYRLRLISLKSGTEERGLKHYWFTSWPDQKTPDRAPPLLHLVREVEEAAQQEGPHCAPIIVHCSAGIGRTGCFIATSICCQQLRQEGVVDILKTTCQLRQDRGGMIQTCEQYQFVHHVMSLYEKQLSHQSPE
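Assay system: isolated STEP enzyme / Timing: 20 min at room temperature, dark / Doses: 20 µM, 1% DMSO / Technique: fluorescence intensity, excitation 480 nm, emission 540 nm / Reagent: fluorogenic phosphatase substrate OMFP at 25 µM final / Measure: percent inhibition scaled to no-enzyme and uninhibited-enzyme controls, plate-pattern corrected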
* = called active by the depositor; i = inactive; . = no result given; + = active, no number. Most compounds without a hit are left out; they make up all but 1.8% or so of the library.

SMILES	SUMO1 PPI mod	HKDC1 inhibitor	LMPTP inh	Scp-1 inhibitor	DNMT1 inh	STEP block
CCC1(C)Cc2c(sc(NC(=S)NC(=O)c3ccccc3)c2C#N)CO1 (stereo not drawn)	-5	15	52*	-3	-5	1
COc1cc([N+](=O)[O-])cc(/C=C2/SC(=S)N(Cc3ccccc3)C2=O)c1O	64*	14	5	4	-14	8
CC(=O)Nc1ccc(NC(=O)c2cc(-c3cc(C)c(C)cc3O)n[nH]2)cc1	40*	-2	1	-6	-3	0
N#Cc1ccc(OCC(O)CN2CCN(c3ncc(C(F)(F)F)cc3Cl)CC2)cc1 (stereo not drawn)	-3	4	1	-8	3	-1
O=C(CSc1ncccn1)NNC(=O)c1ccccc1	3	-4	1	4	4	-2
CCCC1=NN2C(=N)/C(=C\c3cc(C)n(-c4cccc(C)c4)c3C)C(=O)N=C2S1	-3	-1	-1	-4	56*	-1
CC(C)=C1CCC(C)CC1=NNC(N)=S (stereo not drawn)	-3	-4	-1	56*	1	-1
COc1cc(NC(=O)c2ccc(CNc3c(N4CCOCC4)c(=O)c3=O)cc2)cc(OC)c1	43*	1	0	-16	-5	2
O=c1[nH]c(=O)c2nc(-c3ccc(Cl)cc3)cnc2[nH]1	1	-4	1	1	1	1
Cc1cccc(-n2ccnc2SCC(=O)c2c(N)n(C3CC3)c(=O)[nH]c2=O)c1C	11	-5	0	-5	0	0
COc1ccc(S(=O)(=O)Oc2ccc3ccccc3c2)cc1	0	-6	2	-12	12	2
Cc1ccc2c(N)c(C)ccc2c1	-18	6	-1	-9	-9	-2
COC(=O)c1ccc(Nc2cc(C)nc(-c3ccccc3O)n2)cc1	59*	-4	3	4	3	-4
O=C(NCc1ccccn1)C1CCN(S(=O)(=O)c2ccccc2)CC1	-1	0	-3	-1	2	-1
CCOc1ccc(N(CC(=O)Nc2ccc(C)cc2)S(C)(=O)=O)cc1	5	-6	1	-8	-3	-1
COCCN(Cc1ccc(C)c(Br)c1)C(=O)Cn1cnc(S(=O)(=O)N2CCCC2)c1	2	-4	1	14	0	-1
COc1ccc(-n2nc(C(=O)NCC(=O)NC(C)C)c3ccccc3c2=O)cc1Cl	-22	-2	-1	5	1	0
Cc1nc(N)nc(N)c1/C=C/C(C)(C)c1ccc(Cl)cc1	5	0	81*	6	0	6
COc1cc(NC(=O)c2ccc(NC3=NC4CS(=O)(=O)CC4S3)cc2)cc(OC)c1OC (stereo not drawn)	3	-3	0	-12	6	-1
C/C(=N\NS(=O)(=O)c1ccc(Cl)c([N+](=O)[O-])c1)c1cc2ccccc2o1	-4	2	60*	-13	8	-2
Brc1ccc(C2=CC(c3cccs3)n3ncnc3N2)cc1 (stereo not drawn)	-23	4	3	3	66*	-46
CC(=O)N1CCC(N(CCN2CCOCC2)C(=S)Nc2ccc(C)cc2C)CC1	5	2	1	-2	4	6
O=C(CC12CC3CC(CC(C3)C1)C2)N/N=C/c1ccncc1	-8	-7	-3	-12	-2	0
Cc1cc(=O)oc2cc(OCC(=O)NCCCN3CCOCC3)ccc12	40*	-6	-1	-3	0	1
CC(=O)Cc1nsc(Nc2ccc(Cl)cc2)n1	-3	-1	0	-3	0	1
SMILES	SUMO1 PPI mod	HKDC1 inhibitor	LMPTP inh	Scp-1 inhibitor	DNMT1 inh	STEP block
COc1ccc(C=NNc2ccc(S(=O)(=O)Nc3ccccc3C(=O)O)cc2[N+](=O)[O-])c(OC)c1	56*	3	52*	-5	13	6
O=C(COC(=O)c1ccc([N+](=O)[O-])s1)c1ccc[nH]1	14	4	1	15	50*	-6
O=C(NCCO)/C(=C\c1cccc([N+](=O)[O-])c1)NC(=O)c1cccs1	-20	.	-2	.	2	-1
O=S(=O)(O)c1cc(O)c(N=Nc2ccc(O)cc2O)c2ccccc12	44*	6	50	61*	55*	10
CCCNC(=O)Cn1c(=O)/c(=C\c2ccc(-c3cccc([N+](=O)[O-])c3)o2)s/c1=C\C(=O)C(C)(C)C	-14	-5	2	-7	30	-14
CC(=O)Oc1ccc2c(c1)Oc1cc(OC(C)=O)ccc1C21OC(=O)c2ccccc21	i	-12	-1	-5	+	-6
Nn1c(COc2ccccc2F)nnc1SCC(=O)NCC1CCCO1 (stereo not drawn)	0	.	-1	.	2	0
N#Cc1c(NC(=O)Cn2c(=O)oc3ccccc32)oc(-c2ccccc2)c1-c1ccccc1	41*	1	5	-12	-10	-3
Cc1cc(=O)oc2cc(OCC(=O)N/N=C/c3cc([N+](=O)[O-])ccc3O)ccc12	7	3	71*	30	20	94*
O=C(c1ccc(CSc2nc3ccncc3[nH]2)cc1)N1CCN(c2cccc(Cl)c2)CC1	9	6	66*	-9	-10	6
O=C1Nc2cnc(Cl)nc2Nc2ccccc21	-8	.	-1	.	7	1
Cc1cc(C)cc(C(=O)NC(CC(N)=O)c2ccc(NCCN3CCCC3)c([N+](=O)[O-])c2)c1 (stereo not drawn)	-12	-1	-2	-7	-1	-3
O=C(NN1C(=O)CSC1=S)C(=O)NN1C(=O)CSC1=S	40*	-37	0	55*	58*	8
COc1ccc(NC(=S)Nc2ccc3nc(C)c(C)nc3c2)cc1	-6	4	2	-2	-2	-1
O=C(NN(C(=O)c1ccccc1)c1cccs1)c1ccccc1	1	-4	-1	-10	-7	3
CCCN(C)C1CN(Cc2cn(Cc3cc(C)cc(C)c3)nn2)S(=O)(=O)C1 (stereo not drawn)	4	.	0	.	.	.
O=C(N/N=C/c1ccc([N+](=O)[O-])s1)c1cccc(Br)c1	-6	1	75*	97*	21	55*
CCOc1ccc(NC(=O)CN(C)C(=O)c2csc3c2CCCC3)cc1OCC	-3	-5	-1	-8	-2	-2
